Test results published in ChEMBL document CHEMBL4706633, “Design, Synthesis, and Biological Evaluation of a Series of Oxazolone Carboxamides as a Novel Class of Acid Ceramidase Inhibitors” (J Med Chem, 2020).
Active and inactive are the calls of the source. No cut-off for these calls is given here.

What was measured:
[1] = biological target: T1, Acid ceramidase (Homo sapiens) (UniProt Q13510); assay: Irreversible covalent inhibition of human acid ceramidase using N-lauroyl ceramide incubated for 1 hr by LC/MS analysis
T1 sequence (whole entry): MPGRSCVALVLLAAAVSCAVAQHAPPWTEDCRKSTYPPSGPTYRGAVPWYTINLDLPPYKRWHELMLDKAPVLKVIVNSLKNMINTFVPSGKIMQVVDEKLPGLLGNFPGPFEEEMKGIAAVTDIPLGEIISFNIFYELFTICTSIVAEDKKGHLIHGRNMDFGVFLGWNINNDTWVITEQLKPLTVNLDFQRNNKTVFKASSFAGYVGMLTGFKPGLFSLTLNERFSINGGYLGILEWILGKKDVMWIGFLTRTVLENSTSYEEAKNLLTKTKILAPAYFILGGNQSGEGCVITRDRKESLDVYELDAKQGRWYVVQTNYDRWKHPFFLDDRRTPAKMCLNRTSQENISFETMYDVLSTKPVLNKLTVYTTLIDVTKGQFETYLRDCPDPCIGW

[2] = Kinetic solubility in pH 7.4 PBS buffer at 250 uM incubated for 1 hr by UPLC/MS analysis; type: physicochemical; conditions: read-out: Kinetic_solubility
Procedure, shortened: (§1)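 Kinetic aqueous solubility was measured in PBS, pH 7.4. Metabolic stability was measured as t1/2 in mouse plasma and mouse liver microsomes, with microsomal data also given as % compound remaining at 1 h. Values are means of at least two independent experiments, each in two technical replicates.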

[3] = Half life in mouse plasma at 2 uM by LC/MS-MS analysis; type: ADME, cell-free; procedure, shortened: as §1
[4] = Half life in mouse liver microsomes at 4.6 uM in presence of NADPH by LC/MS-MS analysis; type: ADME, Microsome; procedure, shortened: as §1
[5] = Stability in mouse liver microsomes at 4.6 uM in presence of NADPH after 60 mins by LC/MS-MS analysis; type: ADME, Microsome; conditions: read-out: Stabilty; procedure, shortened: as §1
[6] = biological target: T2, N-acylethanolamine-hydrolyzing acid amidase (Homo sapiens) (UniProt Q02083); assay: Inhibition of human NAAA up to 125 uM; conditions: dose microM <=125
T2 sequence (whole entry): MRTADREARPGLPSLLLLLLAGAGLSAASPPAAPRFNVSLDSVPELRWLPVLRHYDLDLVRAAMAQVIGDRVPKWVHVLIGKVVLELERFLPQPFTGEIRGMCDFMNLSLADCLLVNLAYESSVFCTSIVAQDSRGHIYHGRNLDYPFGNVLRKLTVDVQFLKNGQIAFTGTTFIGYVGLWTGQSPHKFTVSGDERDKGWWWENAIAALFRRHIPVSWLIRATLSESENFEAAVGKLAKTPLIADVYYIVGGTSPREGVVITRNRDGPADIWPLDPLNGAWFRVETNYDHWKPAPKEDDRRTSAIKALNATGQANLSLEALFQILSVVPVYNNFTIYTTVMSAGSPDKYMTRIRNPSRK

[7] = Elimination half life in C57BL/6 mouse at 3 mg/kg, iv measured up to 4 hrs by LC/MS-MS analysis; type: ADME, organism-based; conditions: in vivo
Procedure, shortened: (§2)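 C57BL/6 mice were dosed intravenously at 3 mg/kg or orally at 10 mg/kg. Plasma PK parameters were derived per route: clearance, Vdss and t1/2 after i.v. dosing, and tmax, Cmax, t1/2 and AUC after oral dosing. Oral bioavailability F was estimated from the oral and i.v. exposures.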

[8] = Volume of distribution at steady state in C57BL/6 mouse at 3 mg/kg, iv measured up to 4 hrs by LC/MS-MS analysis; type: ADME, organism-based; conditions: in vivo; procedure, shortened: as §2
[9] = AUC in C57BL/6 mouse at 3 mg/kg, iv measured up to 4 hrs by LC/MS-MS analysis; type: ADME, organism-based; set-up: route intravenous, dose 3 mg/kg, time <=4; conditions: in vivo
[10] = Tmax in C57BL/6 mouse at 10 mg/kg, po measured up to 4 hrs by LC/MS-MS analysis; type: ADME, organism-based; conditions: in vivo; procedure, shortened: as §2
[11] = Cmax in C57BL/6 mouse at 10 mg/kg, po measured up to 4 hrs by LC/MS-MS analysis; type: ADME, organism-based; set-up: route oral, dose 10 mg/kg, time <=4; conditions: in vivo; procedure, shortened: as §2
[12] = Elimination half life in C57BL/6 mouse at 10 mg/kg, po measured up to 4 hrs by LC/MS-MS analysis; type: ADME, organism-based; conditions: in vivo; procedure, shortened: as §2
[13] = Clearance in C57BL/6 mouse at 10 mg/kg, po measured up to 4 hrs by LC/MS-MS analysis; type: ADME, organism-based; conditions: in vivo
[14] = Volume of distribution at steady state in C57BL/6 mouse at 10 mg/kg, po measured up to 4 hrs by LC/MS-MS analysis; type: ADME, organism-based; conditions: in vivo
[15] = AUC in C57BL/6 mouse at 10 mg/kg, po measured up to 4 hrs by LC/MS-MS analysis; type: ADME, organism-based; set-up: route oral, dose 10 mg/kg, time <=4; conditions: in vivo; procedure, shortened: as §2
[16] = Oral bioavailability in C57BL/6 mouse at 10 mg/kg measured up to 4 hrs by LC/MS-MS analysis; type: ADME, organism-based; conditions: in vivo; procedure, shortened: as §2
[17] = biological target: T1, Acid ceramidase (Homo sapiens); assay: Inhibition of acid ceramidase in human SH-SY5Y cells assessed as reduction in sphingolipid levels at 1 to 10 uM incubated for 3 hrs by LC-MS analysis; type: cell-based; conditions: dose 1-10 µM
Procedure, shortened: (§3)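 SH-SY5Y human neuroblastoma cells were exposed for 3 h at 1, 2.5, 5 or 10 μM. Cellular sphingolipids (Cer species, So, SM, HexCer) were quantified by LC/MS. Data are means ± SEM of at least six determinations, with experiments repeated twice. Significance was taken at p < 0.05.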

[18] = biological target: T1, Acid ceramidase (Homo sapiens); assay: Inhibition of acid ceramidase in human SH-SY5Y cells assessed as reduction in sphingolipid levels at 10 uM incubated for 1 to 6 hrs by LC-MS analysis; type: cell-based; conditions: time 1-6 hrs, TDE = time-dependent effect
Procedure, shortened: (§4)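 SH-SY5Y neuroblastoma cultures were treated at 10 μM for 1, 3 or 6 h. Intracellular sphingolipids (Cer, So, SM, HexCer) were then identified and quantified by LC/MS.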

[19] = biological target: T1, Acid ceramidase (Homo sapiens); assay: Inhibition of acid ceramidase in human SH-SY5Y cells assessed as intracellular accumulation of Cer (d18:0/16:0) at 1 to 10 uM incubated for 3 hrs by LC-MS analysis; type: cell-based; conditions: dose 1-10 µM; procedure, shortened: as §3
[20] = biological target: T1, Acid ceramidase (Homo sapiens); assay: Inhibition of acid ceramidase in human SH-SY5Y cells assessed as intracellular accumulation of Cer (d18:1/16:0) at 1 to 10 uM incubated for 3 hrs by LC-MS analysis; type: cell-based; conditions: dose 1-10 µM; procedure, shortened: as §3
[21] = biological target: T1, Acid ceramidase (Homo sapiens); assay: Inhibition of acid ceramidase in human SH-SY5Y cells assessed as reduction in sphingosine level at 1 to 10 uM incubated for 3 hrs by LC-MS analysis; type: cell-based; conditions: dose 1-10 µM; procedure, shortened: as §3
[22] = test system: SH-SY5Y; assay: Effect on SM (d18:1/16:0) levels in human SH-SY5Y cells at 1 to 10 uM incubated for 3 hrs by LC-MS analysis; type: functional, cell-based; conditions: dose 1-10 µM; procedure, shortened: as §3
[23] = test system: SH-SY5Y; assay: Effect on HexCer (d18:1/16:0) levels in human SH-SY5Y cells at 1 to 10 uM incubated for 3 hrs by LC-MS analysis; type: functional, cell-based; conditions: dose 1-10 µM; procedure, shortened: as §3
[24] = biological target: T1, Acid ceramidase (Homo sapiens); assay: Inhibition of acid ceramidase in human SH-SY5Y cells assessed as intracellular accumulation of Cer (d18:0/16:0) at 10 uM incubated for 1 to 6 hrs by LC-MS analysis; type: cell-based; conditions: time 1-6 hrs; procedure, shortened: as §4
[25] = biological target: T1, Acid ceramidase (Homo sapiens); assay: Inhibition of acid ceramidase in human SH-SY5Y cells assessed as intracellular accumulation of Cer (d18:1/16:0) at 10 uM incubated for 1 to 6 hrs by LC-MS analysis; type: cell-based; conditions: time 1-6 hrs; procedure, shortened: as §4
[26] = biological target: T1, Acid ceramidase (Homo sapiens); assay: Inhibition of acid ceramidase in human SH-SY5Y cells assessed as reduction in sphingosine level at 10 uM incubated for 1 to 6 hrs by LC-MS analysis; type: cell-based; conditions: time 1-6 hrs; procedure, shortened: as §4
[27] = test system: SH-SY5Y; assay: Effect on SM (d18:1/16:0) levels in human SH-SY5Y cells at 10 uM incubated for 1 to 6 hrs by LC-MS analysis; type: functional, cell-based; conditions: time 1-6 hrs; procedure, shortened: as §4
[28] = test system: SH-SY5Y; assay: Effect on HexCer (d18:1/16:0) levels in human SH-SY5Y cells at 10 uM incubated for 1 to 6 hrs by LC-MS analysis; type: functional, cell-based; conditions: time 1-6 hrs; procedure, shortened: as §4
[29] = biological target: T3, Acid ceramidase (Homo sapiens, UniProt Q13510); assay: Inhibition of human acid ceramidase using Rbm14-12 fluorogenic substrate incubated for 1 hr by fluorescence assay; conditions: read-out: IC50
T3 sequence (Q13510 whole entry): T1 sequence (whole entry)

inhibition [1]: Active
solubility kinetic at 1 h, 250 µM [2]: > 250 µM
t1/2 [3]: 1.83 h
t1/2 [4]: > 1 h
remaining at 1 h, 4.6 µM [5]: 74%
inhibition [6]: inactive
beta t1/2 [7]: 1.98 h
Vdss [8]: 12.426 L/kg
AUC [9]: 31978 ng·min/mL
Tmax [10]: 0.5 h
Cmax [11]: 278 ng/mL
beta t1/2 [12]: 2.45 h
CL/F [13]: 155 mL/min/kg
Vdss [14]: 32.877 L/kg
AUC [15]: 42525 ng·min/mL
F [16]: 40%
inhibition [17]: Dose-dependent effect
inhibition [18]: Tde
inhibition [19]: Dose-dependent effect
inhibition [20]: Dose-dependent effect
inhibition [21]: Dose-dependent effect
inhibition [24]: Active
inhibition [25]: Active
inhibition [26]: Active
IC50 [29]: 129 nM
Compound: CCCCCNC(=O)n1cc(-c2ccc(F)cc2C2CCN(C)CC2)oc1=O
Activity [22]: inactive
Activity [23]: inactive
Activity [27]: inactive
Activity [28]: inactive
